# From ChEMBL document CHEMBL1130202, “Biologically active heteroarotinoids exhibiting anticancer activity and decreased toxicity” (J Med Chem, 1997)
# Tested on: CC-B
# Test: Relative transcriptional activation activity relative to t-RA
# Type: functional, Homo sapiens
# Summary of the method: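 CC-B reporter cells (CC-1 cervical line carrying a CAT gene under a RARE with a tk promoter) were seeded at 4×10^5 cells/well in MEM with nonessential amino acids, pyruvate and 10% FBS, the serum lots having negligible t-RA by HPLC. Triplicate cultures were screened at 10^-6 M with 0.1% DMSO final. After 48 h, CAT activity ([3H]acetyl-CoA) per mg protein was taken as treated/control and expressed relative to t-RA. Average of three experiments.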
row,SMILES,Relative activity
1,C/C(=C\c1ccc(C(=O)O)cc1)c1ccc2c(c1)C(C)(C)CO2,46
2,CCOC(=O)c1ccc(/C=C(\C)c2ccc3c(c2)C(C)(C)CCO3)cc1,35.7
3,CCOC(=O)c1ccc(/C=C(\C)c2ccc3c(c2)C(C)(C)CCS3)cc1,51
4,CCCCCCCCC1CCc2cc(/C(C)=C/c3ccc(C(=O)OCC)cc3)ccc2S1 (stereo unspecified),43
5,CCOC(=O)c1ccc(OC(=O)c2ccc3c(c2)C(C)(C)CCN3C)cc1,54
6,CCOC(=O)c1ccc(/C=C(\C)c2ccc3c(c2)CC[C@@H](CC)[S+]3[O-])cc1 (stereo partly specified),35.8
7,CC(/C=C/C=C(\C)c1ccc2c(c1)C(C)(C)CS2)=C\C(=O)O,50
8,CC1(C)CCOc2ccc(C(=O)Oc3ccc(/C=N\N=C(/N)S)cc3)cc21,33
9,CCOC(=O)c1ccc(OC(=O)c2ccc3c(c2)C(C)(C)CCO3)cc1,40
10,COC(=O)c1ccc(C(=O)Oc2c(C)cc3c(c2C)C(C)(C)CC(=O)O3)cc1,29
11,C/C(=C\c1ccc(C(=O)O)cc1)c1ccc2c(c1)C(C)(C)CS2,56
